Experimental data as given in ChEMBL document CHEMBL4665666, “Discovery and characterization of trypanocidal cysteine protease inhibitors from the 'malaria box'” (Eur J Med Chem, 2019).
The source made the active and inactive calls. No cut-off for these calls is given here.

Tests used:
Cruzipain [1] = molecular target: T1, Cruzipain (Trypanosoma cruzi, UniProt P25779); assay: Competitive inhibition of recombinant Trypanosoma cruzi cruzain by Lineweaver-Burk plot analysis
Procedure, shortened: (§1)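 Cruzain (recombinant, 1 nM) in 0.1 M sodium acetate pH 5.5 with 0.01% Triton X-100 and 1 mM β-mercaptoethanol; Z-FR-AMC 2.5 µM, read at 340/440 nm every 12 s for 5 min, with or without 10 min enzyme–compound pre-incubation. […] For mechanism and Ki, 0.3–20.0 µM substrate and five inhibitor levels were used, with Lineweaver-Burk plots.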

Trypanosoma cruzi [2] = assay: Trypanocidal activity against Trypanosoma cruzi Y strain trypomastigotes pretreated with compound at 3.125 uM infected in macrophage assessed as reduction in number of trypomastigotes release measured after 7 days by Neubauer chamber method; format: functional, Peritoneal macrophage; parameters: scale not given: the % may be the effect or the level left; conditions: time 7 day
Procedure, shortened: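 Y strain trypomastigotes (1×10^6/mL) were incubated 1 h at 37°C in RPMIc with compound at 3.125 µM or medium alone. They were then pelleted, recounted and used to infect C57BL/6 peritoneal macrophages at 5:1 (parasite:cell) for 2 h. Trypomastigotes released into the supernatant were counted in a Neubauer chamber at 5, 7, 9 and 11 days. Three independent experiments, each in triplicate.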

Trypanosoma cruzi [3] = assay: Trypanocidal activity against Trypanosoma cruzi Y strain trypomastigotes infected in C57BL/6 mouse peritoneal macrophage assessed as reduction in number of trypomastigotes release at 50 uM and measured after day 3 to day 11 post-infection by Neubauer chamber method; format: functional, organism-based; conditions: time 11.0 day
Procedure, shortened: (§2)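 Thioglycolate-elicited peritoneal macrophages from female C57BL/6 mice, 2 × 10^5/well, infected 2 h at 37°C with Y strain trypomastigotes at 5:1 (parasite:cell) and washed. They were then held with compound (3.125–50 µM) or IFN-γ 100 ng/mL. Trypomastigotes released into the supernatant were counted in a Neubauer chamber at several days after infection. Three independent experiments, each in triplicate.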

Peritoneal macrophage [4] = assay: Cytotoxicity against C57BL/6 mouse peritoneal macrophage cells infected with 3.125 uM compound pretreated trypomastigotes and measured after 24 hrs by LDH release assay; format: cell-based
Procedure, shortened: (§3)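 Thioglycolate-elicited peritoneal macrophages from female C57BL/6 mice, 2 × 10^5/well, infected or not with T. cruzi Y trypomastigotes (5:1, 2 h). Either the cells got 3.125–50 µM compound or IFN-γ 100 ng/mL, or the parasites were pre-treated 1 h at 3.125 µM. LDH in supernatant measured at 24 h. Three experiments in triplicate.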

[5] = molecular target: Rhodesain (Trypanosoma brucei rhodesiense) (UniProt Q95PM0); assay: Inhibition of recombinant Trypanosoma brucei rhodesain expressed in Pichia pastoris at 5 uM using Z-FR-AMC as substrate and measured at 12 sec interval for 5 mins without preincubation by fluorimetric analysis relative to control
Chain of Rhodesain (Trypanosoma brucei rhodesiense) (Q95PM0 1-450): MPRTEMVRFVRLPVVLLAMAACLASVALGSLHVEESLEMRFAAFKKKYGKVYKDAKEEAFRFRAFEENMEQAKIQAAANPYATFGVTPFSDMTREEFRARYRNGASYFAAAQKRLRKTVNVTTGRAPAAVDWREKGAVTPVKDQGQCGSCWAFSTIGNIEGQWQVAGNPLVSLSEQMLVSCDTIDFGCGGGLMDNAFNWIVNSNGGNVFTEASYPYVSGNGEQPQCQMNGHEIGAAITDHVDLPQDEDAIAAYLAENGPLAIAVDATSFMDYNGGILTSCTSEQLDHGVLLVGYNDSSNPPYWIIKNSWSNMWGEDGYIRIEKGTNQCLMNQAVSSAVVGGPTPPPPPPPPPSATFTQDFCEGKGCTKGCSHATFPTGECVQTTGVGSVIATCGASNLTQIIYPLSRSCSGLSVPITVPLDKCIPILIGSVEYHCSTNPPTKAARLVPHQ
Procedure, shortened: (§4)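 Recombinant rhodesain or cruzain (1 nM) in 0.1 M sodium acetate pH 5.5, 0.01% Triton X-100, 1 mM β-mercaptoethanol. Compound at a single concentration, either without or after 10 min enzyme pre-incubation. Inhibition is relative to DMSO, with E-64 as positive control. Done in duplicate (primary screen) or triplicate.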

Peritoneal macrophage [6] = assay: Effect on nitric oxide production in Trypanosoma cruzi Y strain trypomastigotes infected in C57BL/6 mouse peritoneal macrophage measured after 11 days by Griess reagent based assay; format: functional, tissue-based; conditions: time 11.0 day
Procedure, shortened: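 Peritoneal macrophages from C57BL/6 mice, infected with T. cruzi Y trypomastigotes at 5:1 for 2 h and/or stimulated with compound or IFN-γ. Supernatant taken 11 days later and mixed with Griess reagent for 10 min. Absorbance read at 540 nm to give nitrite. Three independent experiments in triplicate.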

[7] = system: Trypanosoma brucei brucei; assay: Trypanocidal activity against Trypanosoma brucei brucei Squib 427 assessed as reduction in parasite viability; format: functional, organism-based
Trypanosoma cruzi [8] = assay: Trypanocidal activity against Trypanosoma cruzi Y strain trypomastigotes infected in C57BL/6 mouse peritoneal macrophage assessed as reduction in number of trypomastigotes release and measured after day 3 to day 11 post-infection by Neubauer chamber method; format: functional, organism-based; conditions: time 11.0 day; procedure, shortened: as §2
Rhodesain [9] = molecular target: T2, Rhodesain (Trypanosoma brucei rhodesiense, UniProt Q95PM0); assay: Inhibition of recombinant Trypanosoma brucei rhodesain expressed in Pichia pastoris using Z-FR-AMC as substrate and measured at 12 sec interval for 5 mins without preincubation by fluorimetric analysis
T2 sequence (Q95PM0 whole entry): as the sequence (Q95PM0 1-450) above
Procedure, shortened: (§5)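 Rhodesain (1 nM) with Z-FR-AMC (2.5 µM) in 0.1 M sodium acetate pH 5.5, 0.01% Triton X-100, 1 mM β-mercaptoethanol, with or without 10 min enzyme-compound pre-incubation. Fluorescence read at 340/440 nm. IC50 by four-parameter nonlinear regression from at least six concentrations in triplicate, with at least two independent runs. Mean ± SEM reported.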

[10] = molecular target: Cruzipain (Trypanosoma cruzi) (UniProt P25779); assay: Inhibition of recombinant Trypanosoma cruzi cruzain at 5 uM using Z-FR-AMC as substrate and measured at 12 sec interval for 5 mins without preincubation by fluorimetric analysis relative to control; procedure, shortened: as §4
Chain of Cruzipain (Trypanosoma cruzi) (P25779 123-467 limits assumed): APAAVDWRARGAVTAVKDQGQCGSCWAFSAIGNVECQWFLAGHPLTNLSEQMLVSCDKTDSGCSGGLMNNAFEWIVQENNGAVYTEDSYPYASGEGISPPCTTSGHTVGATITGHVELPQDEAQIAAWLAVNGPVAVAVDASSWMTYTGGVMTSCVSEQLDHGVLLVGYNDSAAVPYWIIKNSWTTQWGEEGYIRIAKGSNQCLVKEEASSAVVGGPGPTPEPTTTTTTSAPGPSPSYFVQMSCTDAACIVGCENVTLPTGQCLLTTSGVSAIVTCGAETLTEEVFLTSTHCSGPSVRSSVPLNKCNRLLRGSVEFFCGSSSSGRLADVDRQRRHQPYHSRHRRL

Peritoneal macrophage [11] = assay: Cytotoxicity against C57BL/6 mouse peritoneal macrophages assessed as reduction in cell viability at 3.125 uM measured after 24 hrs by LDH release assay; format: cell-based; procedure, shortened: as §3
[12] = molecular target: Cruzipain (Trypanosoma cruzi) (UniProt P25779); assay: Inhibition of recombinant Trypanosoma cruzi cruzain at 10 uM using Z-FR-AMC as substrate and measured at 12 sec interval for 5 mins without preincubation by fluorimetric analysis relative to control
Procedure, shortened: as §4, with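 “pre-incubation. Z-FR-AMC 2.5 µM, read at 340/440 nm every 12 s for 5 min.” for “pre-incubation.”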

Cruzipain [13] = molecular target: T1, Cruzipain; assay: Inhibition of recombinant Trypanosoma cruzi cruzain using Z-FR-AMC as substrate preincubated for 10 mins followed by substrate addition and measured at 12 sec interval for 5 mins by fluorimetric analysis; procedure, shortened: as §1
Rhodesain [14] = molecular target: T2, Rhodesain; assay: Mixed inhibition of recombinant Trypanosoma brucei rhodesain expressed in Pichia pastoris by Lineweaver-Burk plot analysis
Procedure, shortened: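 Rhodesain rates were measured at six or more Z-FR-AMC levels (0.3–20.0 µM) and five inhibitor levels, in pH 5.5 acetate buffer with 0.01% Triton X-100 and 1 mM β-mercaptoethanol. Read at 340/440 nm. Mechanism and Ki come from Michaelis–Menten nonlinear fits and Lineweaver–Burk linear regression.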

Rhodesain [15] = molecular target: T2, Rhodesain; assay: Inhibition of recombinant Trypanosoma brucei rhodesain expressed in Pichia pastoris using Z-FR-AMC as substrate preincubated for 10 mins followed by substrate addition and measured at 12 sec interval for 5 mins by fluorimetric analysis; procedure, shortened: as §5

T1 sequence (P25779 whole entry): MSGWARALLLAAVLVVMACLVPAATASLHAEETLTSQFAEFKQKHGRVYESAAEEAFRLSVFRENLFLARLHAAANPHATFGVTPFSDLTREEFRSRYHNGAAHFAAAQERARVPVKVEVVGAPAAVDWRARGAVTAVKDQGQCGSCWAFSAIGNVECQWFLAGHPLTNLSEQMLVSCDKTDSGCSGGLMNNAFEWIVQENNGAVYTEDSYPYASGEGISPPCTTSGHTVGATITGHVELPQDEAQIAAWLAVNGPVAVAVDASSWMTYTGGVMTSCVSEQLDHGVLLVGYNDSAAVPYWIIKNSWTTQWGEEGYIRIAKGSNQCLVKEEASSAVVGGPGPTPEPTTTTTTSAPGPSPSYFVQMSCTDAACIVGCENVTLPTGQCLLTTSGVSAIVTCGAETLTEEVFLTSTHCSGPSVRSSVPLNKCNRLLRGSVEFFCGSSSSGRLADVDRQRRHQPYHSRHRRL

Row | SMILES | Ki (Cruzipain [1]) | Activity (Trypanosoma cruzi [2]) | Activity (Trypanosoma cruzi [3]) | Activity (Peritoneal macrophage [4]) | inhibition [5] | Activity (Peritoneal macrophage [6]) | IC50 [7] | Activity (Trypanosoma cruzi [8]) | IC50 (Rhodesain [9]) | inhibition [10] | Activity (Peritoneal macrophage [11]) | inhibition [12] | IC50 (Cruzipain [13]) | Ki (Rhodesain [14]) | IC50 (Rhodesain [15])
1 | Cl.Cl.Clc1cc(Br)ccc1-c1ccc(CNCC2CCNCC2)o1 | 3 µM | 60% | Active | 30% | 31.3% | inactive | 100 nM | Dose-dependent effect | 53 µM | 29.1% | Non-Toxic | 25% |  |  | 
2 | Cn1c(=O)n(C)c2cc(CNCCNc3ccnc4cc(Cl)ccc34)ccc21 |  |  | Active |  | 47.7% |  |  |  |  | 64.9% |  | 13% | 51 µM | 10 µM | 38 µM
